Test results as given in ChEMBL document CHEMBL4354825, “Design and Synthesis of Basic Selective Estrogen Receptor Degraders for Endocrine Therapy Resistant Breast Cancer” (J Med Chem, 2019).
The source made the active and inactive calls. The calls are words filed in the database; no cut-off is given here.

Assays:
[1] = AUClast in C57BL/6 mouse at 5 mg/kg, iv measured upto 24 hrs by LC-MS/MS analysis; type: ADME, organism-based; design: time < 24 hr, dose 5 mg/kg, route intravenous; conditions: in vivo
Outline: (§1)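 Full PK run by a contract lab. Dosing was 50 mg/kg p.o. in water and 10% SBE-β-CD/PEG-400 (9:1 v/v), and 5 mg/kg i.v. Sampling at 0.25, 0.5, 1, 2, 4, 8 and 24 h (N = 5). Plasma samples were diluted in 50% acetonitrile and quantified by LC-MS/MS against standards serially diluted in 50% acetonitrile. Brain was also sampled after the oral dose.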

[2] = AUC (0 to infinity) in C57BL/6 mouse at 5 mg/kg, iv measured upto 24 hrs by LC-MS/MS analysis; type: ADME, organism-based; design: dose 5 mg/kg, route intravenous, time infinity; conditions: in vivo; outline: as §1
[3] = AUC extrapolated from the last time point to infinity in CD-1 mouse at 5 mg/kg, iv measured upto 24 hrs by LC-MS/MS analysis; conditions: in vivo
[4] = Half life in C57BL/6 mouse at 5 mg/kg, iv measured upto 24 hrs by LC-MS/MS analysis; type: ADME, organism-based; conditions: in vivo; outline: as §1
[5] = Plasma concentration in C57BL/6 mouse at 100 mg/kg, po measured after 2 hrs by LC/MS-MS analysis; type: ADME, organism-based
Outline: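 PK screen in female C57BL/6 mice (N = 3 per time point). Dosed by gavage at 100 mg/kg in HPβD/PEG-400. Plasma and brain were taken from perfused mice at 30 and 120 min. Quantified by LC-MS/MS in MRM mode, with standard curves in each matrix and a common internal standard. Values are mean and s.d.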

[6] = Antiproliferative activity against human MCF7:WS8 cells assessed as reduction in cell viability incubated for 5 days by Hoechst 33258 dye based assay; type: functional; conditions: MCF7:WS8, 120 h
Outline: (§2)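 Cells were seeded at 5000 per well; MCF7:WS8 had been estrogen-stripped for 2 days first. Compounds were serially diluted in DMSO, with 0.01% DMSO as vehicle. The medium was removed on day 5 (MCF7:WS8) or day 7 (MCF7:5C), and cells were lysed by freezing at −80 °C overnight. DNA was measured by Hoechst 33258 fluorescence. Maximum efficacy was normalized to vehicle (0%) and no cells (100%); at least three biological replicates.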

[7] = Cmax in CD-1 mouse plasma at 50 mg/kg, po measured upto 24 hrs by LC-MS/MS analysis; conditions: in vivo
[8] = species: Homo sapiens; experiment: Cytotoxicity against human MCF7:WS8 3D spheroid cells assessed as reduction in tumor cell viability at 10 nM incubated for 14 days by celltiter-glo 3D cell viability assay
[9] = biological target: T1, Estrogen receptor (Homo sapiens) (UniProt P03372); experiment: Induction of degradation of ERalpha in human MCF7:WS8 cells at 10 nM in presence of MG-132 incubated for 24 hrs by Western blot analysis; type: cell-based
T1 sequence (whole entry): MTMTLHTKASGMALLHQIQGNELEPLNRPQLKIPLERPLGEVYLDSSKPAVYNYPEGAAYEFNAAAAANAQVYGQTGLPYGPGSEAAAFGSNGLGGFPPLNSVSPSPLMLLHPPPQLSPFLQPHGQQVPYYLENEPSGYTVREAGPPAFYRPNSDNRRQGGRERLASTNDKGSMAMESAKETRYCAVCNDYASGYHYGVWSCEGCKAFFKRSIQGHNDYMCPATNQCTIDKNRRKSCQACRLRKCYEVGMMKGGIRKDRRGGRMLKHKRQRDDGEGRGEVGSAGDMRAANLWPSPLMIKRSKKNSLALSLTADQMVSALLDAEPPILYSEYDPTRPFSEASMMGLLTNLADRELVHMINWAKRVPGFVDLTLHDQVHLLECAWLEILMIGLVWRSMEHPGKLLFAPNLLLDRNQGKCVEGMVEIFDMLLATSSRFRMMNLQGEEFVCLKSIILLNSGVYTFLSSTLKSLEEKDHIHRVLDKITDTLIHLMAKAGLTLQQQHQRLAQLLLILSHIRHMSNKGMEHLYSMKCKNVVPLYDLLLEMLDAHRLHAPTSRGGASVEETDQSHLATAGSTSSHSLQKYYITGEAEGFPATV

[10] = Tmax in C57BL/6 mouse brain at 50 mg/kg, po measured upto 24 hrs by LC-MS/MS analysis; type: ADME, organism-based; conditions: in vivo; outline: as §1
[11] = tested on: Mus musculus; experiment: In vivo degradation of ERalpha in C57BL/6 mouse at 50 mg/kg, po administered for 3 days and measured on day 3 by Western blot analysis; type: functional, organism-based
Outline: (§3)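 Female C57BL/6J mice aged 9–12 weeks were dosed at 50 mg/kg p.o. in PEG 400/10% HPCD (1:9 v/v). Regimens were a single dose with sacrifice at 5 h, or 3 daily doses with sacrifice 5 h (n = 5) or 7 h (n = 6) after the last dose. Ovaries and uterus were homogenized, 20 μg protein was run by SDS-PAGE, and the blot was probed for ERα and normalized to β-actin.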

[12] = tested on: T47D; experiment: Cytotoxicity against human T47D 3D spheroid cells harboring D538G mutant assessed as reduction in tumor cell viability at 10 nM incubated for 14 days by celltiter-glo 3D cell viability assay
[13] = Antiproliferative activity against human MCF7:WS8 cells assessed as reduction in cell viability incubated for 5 days by Hoechst 33258 dye based assay relative to control; type: functional; conditions: MCF7:WS8, 120 h; outline: as §2
[14] = tested on: Mus musculus; experiment: In vivo degradation of ERalpha in C57BL/6 mouse at 50 mg/kg, po measured after 7 hrs by Western blot analysis; type: functional, organism-based; outline: as §3
[15] = biological target: T2, Estrogen receptor (Homo sapiens, UniProt P03372); experiment: Antagonist activity at ERalpha in human MCF7:WS8 cells incubated for 18 hrs by dual luciferase reporter gene assay relative to control; type: cell-based
T2 sequence (P03372 whole entry): T1 sequence (whole entry)
Outline: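 MCF7:WS8 cells were estrogen-deprived for 3 days (phenol red-free RPMI, stripped FBS), then plated and grown 24 h. They were co-transfected for 6 h with a 3×vitellogenin ERE-firefly luciferase plasmid and a pRL-TK Renilla plasmid. Compounds were given in competition with 1 nM E2 for 18 h, then dual luciferase was read.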

[16] = Oral bioavailability in C57BL/6 mouse at 50 mg/kg measured upto 24 hrs by LC-MS/MS analysis; type: ADME, organism-based; conditions: in vivo; outline: as §1
[17] = tested on: T47D; experiment: Cytotoxicity against human T47D 3D spheroid cells harboring Y537S mutant assessed as reduction in tumor cell viability at 10 nM incubated for 14 days by celltiter-glo 3D cell viability assay
[18] = AUClast/D in CD-1 mouse at 5 mg/kg, iv measured upto 24 hrs by LC-MS/MS analysis; conditions: in vivo
[19] = Cmax in C57BL/6 mouse at 5 mg/kg, iv measured upto 24 hrs by LC-MS/MS analysis; type: ADME, organism-based; design: dose 5 mg/kg, route intravenous; conditions: in vivo; outline: as §1
[20] = species: Homo sapiens; experiment: Cytotoxicity against human MCF7:WS8 3D spheroid cells assessed as reduction in tumor spheroid size at 10 nM incubated for 14 days
[21] = Antiproliferative activity against human MCF7:5C cells assessed as reduction in cell viability incubated for 7 days by Hoechst 33258 dye based assay relative to control; type: functional; conditions: 168 h; outline: as §2

AUClast [1]: 766 ng·h/mL
AUC [2]: 778 ng·h/mL
%AUCextra [3]: 1.52%
t1/2 [4]: 1.68 h
concentration at 2 h [5]: 2150 nM
Cmax [7]: 413 ng/mL
Activity [9]: inactive
Tmax [10]: 1 h
IC50 [15]: 3.1 nM
F [16]: 21.9%
AUClast/dose [18]: 153 ng·h/mL
Cmax [19]: 1590 ng/mL
SMILES: Cc1cc(F)cc(C)c1C(=O)c1sc2cc(O)ccc2c1Oc1ccc(OC2CN(CCCF)C2)cc1
IC50 [6]: 0.55 nM
Activity [8]: Active
Activity [11]: Active
Activity [12]: Active
Emax [13]: 80%
Activity [14]: Active
Activity [17]: Active
Activity [20]: Active
Emax [21]: 54%
